Measurements published in ChEMBL document CHEMBL4342471, “Discovery of Thieno[2,3-d]pyrimidine-Based Hydroxamic Acid Derivatives as Bromodomain-Containing Protein 4/Histone Deacetylase Dual Inhibitors Induce Autophagic Cell Death in Colorectal Carcinoma Cells” (J Med Chem, 2020).
Activity calls are given as the source filed them. The rule behind the calls is not given here.

What was measured:
Mus musculus [1] = assay: Increase in phosphorylated STAT3 expression in tumor tissue of BALB/cAnNCrl mouse xenografted with human HCT116 cells at 30 mg/kg, po administered on day 1 to day 19 measured on day 19 by immunohistochemical analysis; assay type: functional, organism-based
Procedure, shortened: (§1)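 HCT-116 xenograft mice were dosed orally at 15 or 30 mg/kg, or 30 mg/kg for reference agents, for 19 days, with vehicle or saline controls. Tumor sections were stained for Ki-67, c-Myc, Ac-H3, BRD4, LC3-II, LIFR and p-STAT3 by immunohistochemistry, and TUNEL staining was used as the apoptosis marker.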

Mus musculus [2] = assay: Increase in LIFR expression in tumor tissue of BALB/cAnNCrl mouse xenografted with human HCT116 cells at 30 mg/kg, po administered on day 1 to day 19 measured on day 19 by immunohistochemical analysis; assay type: functional, organism-based; procedure, shortened: as §1
HCT-116 [3] = assay: Effect on histone H3 expression level in human HCT116 cells measured after 24 hrs by Western blot analysis; assay type: functional, cell-based
[4] = biological target: T1, Bromodomain-containing protein 4 (Homo sapiens, UniProt O60885); assay: Inhibition of BRD4 in human HCT116 cells assessed as induction of autophagy by measuring p62 degradation at 2 uM measured after 24 hrs by Western blot analysis; assay type: cell-based
Procedure, shortened: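 HCT-116 cells incubated 24 h with test agent at 2.0 µM, alongside 0.5 µM and 10 µM comparator treatments; LC3 and p62 protein detected by western blot.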

[5] = biological target: T1, Bromodomain-containing protein 4; assay: Inhibition of BRD4 in human HCT116 cells assessed as induction of autophagy by measuring LC3-I cleavage to LC3-II at 2 uM measured after 24 hrs by Western blot analysis; assay type: cell-based
Procedure, shortened: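 HCT-116 cells were treated for 24 hours with 0.5 μM, 2.0 μM or 10 μM agents. LC3 (LC3-I to LC3-II conversion) and p62 were then detected by western blot.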

[6] = biological target: T1, Bromodomain-containing protein 4; assay: Inhibition of BRD4 in human HCT116 cells assessed as activation of IL6-JAK-STAT signaling pathway by measuring increase in IL6 mRNA level at 2 uM after 24 hrs by RT-PCR analysis; assay type: cell-based
Procedure, shortened: (§2)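 HCT-116 cells were incubated for 24 hours with the test agents at 0.5, 2.0 or 10 μM. IL6, OSM, LIF and CTF1 mRNA levels were then measured.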

[7] = biological target: T1, Bromodomain-containing protein 4; assay: Inhibition of BRD4 in human HCT116 cells assessed as activation of IL6-JAK-STAT signaling pathway by measuring increase in OSM mRNA level at 2 uM after 24 hrs by RT-PCR analysis; assay type: cell-based; procedure, shortened: as §2
[8] = biological target: T1, Bromodomain-containing protein 4; assay: Inhibition of GST-tagged BRD4 bromodomain (unknown origin) using biotinylated histone H4KAc peptide (1 to 21 residues) as substrate by HTRF assay
[9] = biological target: T1, Bromodomain-containing protein 4; assay: Inhibition of BRD4 in human HCT116 cells assessed as activation of IL6-JAK-STAT signaling pathway by measuring increase in LIF mRNA level at 2 uM after 24 hrs by RT-PCR analysis; assay type: cell-based; procedure, shortened: as §2
HCT-116 [10] = assay: Antiproliferative activity against human HCT116 cells assessed as reduction in cell viability measured after 24 to 48 hrs by MTT assay; assay type: functional, cell-based
[11] = biological target: T1, Bromodomain-containing protein 4; assay: Inhibition of BRD4 in human HCT116 cells assessed as activation of IL6-JAK-STAT signaling pathway by measuring increase in CTF1 mRNA level at 2 uM after 24 hrs by RT-PCR analysis; assay type: cell-based; procedure, shortened: as §2
Mus musculus [12] = assay: Induction of autophagy in BALB/cAnNCrl mouse xenografted with human HCT116 cells assessed as increase in LC3-II level in tumor tissue at 30 mg/kg, po administered on day 1 to day 19 measured on day 19 by immunohistochemical analysis; assay type: functional, organism-based; procedure, shortened: as §1
DLD-1 = assay: Antiproliferative activity against human DLD1 cells assessed as reduction in cell viability measured after 24 to 48 hrs by MTT assay; assay type: functional, cell-based
SW-620 = assay: Antiproliferative activity against human SW620 cells assessed as reduction in cell viability measured after 24 to 48 hrs by MTT assay; assay type: functional, cell-based
HCT-116 [13] = assay: Decrease in BRD4 expression in human HCT116 cells incubated for 24 hrs by western blot analysis; assay type: functional, cell-based
Histone deacetylase 7 = biological target: T2, Histone deacetylase 7 (Homo sapiens, UniProt Q8WUI4); assay: Inhibition of HDAC7 (unknown origin) using biotinylated histone H3 KAc peptide (1 to 21 residues) as substrate by HTRF assay
T2 sequence (Q8WUI4 whole entry): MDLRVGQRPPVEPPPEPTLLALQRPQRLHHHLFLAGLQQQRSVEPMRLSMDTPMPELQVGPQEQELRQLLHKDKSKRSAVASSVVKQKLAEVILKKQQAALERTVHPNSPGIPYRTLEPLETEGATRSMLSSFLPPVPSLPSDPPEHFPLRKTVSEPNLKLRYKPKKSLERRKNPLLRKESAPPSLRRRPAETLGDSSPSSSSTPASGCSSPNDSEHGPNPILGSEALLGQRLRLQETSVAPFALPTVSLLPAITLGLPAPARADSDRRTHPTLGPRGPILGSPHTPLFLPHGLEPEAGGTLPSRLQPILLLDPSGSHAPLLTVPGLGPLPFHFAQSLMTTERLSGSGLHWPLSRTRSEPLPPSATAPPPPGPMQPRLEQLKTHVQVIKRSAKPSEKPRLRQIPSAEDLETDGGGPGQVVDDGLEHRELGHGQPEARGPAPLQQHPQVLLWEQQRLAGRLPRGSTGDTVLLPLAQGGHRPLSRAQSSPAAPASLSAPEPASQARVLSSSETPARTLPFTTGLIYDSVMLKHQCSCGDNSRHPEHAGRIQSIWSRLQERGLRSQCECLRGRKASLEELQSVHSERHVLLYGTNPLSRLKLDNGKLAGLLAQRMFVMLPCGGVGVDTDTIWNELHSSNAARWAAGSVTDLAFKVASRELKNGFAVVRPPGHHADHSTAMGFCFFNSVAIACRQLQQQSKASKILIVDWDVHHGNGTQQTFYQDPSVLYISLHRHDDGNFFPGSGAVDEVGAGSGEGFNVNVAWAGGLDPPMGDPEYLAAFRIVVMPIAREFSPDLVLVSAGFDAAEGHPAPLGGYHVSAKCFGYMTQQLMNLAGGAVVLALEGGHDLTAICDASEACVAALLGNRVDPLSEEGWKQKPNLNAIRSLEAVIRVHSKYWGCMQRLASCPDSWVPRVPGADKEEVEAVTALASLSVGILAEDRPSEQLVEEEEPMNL

Histone deacetylase 2 = Histone deacetylase 2 (Homo sapiens, UniProt Q92769)
[14] = biological target: T3, Protein deacetylase HDAC6 (Homo sapiens, UniProt Q9UBN7); assay: Inhibition of HDAC6 (unknown origin) using biotinylated histone H3 KAc peptide (1 to 21 residues) as substrate by HTRF assay
T3 sequence (Q9UBN7 whole entry): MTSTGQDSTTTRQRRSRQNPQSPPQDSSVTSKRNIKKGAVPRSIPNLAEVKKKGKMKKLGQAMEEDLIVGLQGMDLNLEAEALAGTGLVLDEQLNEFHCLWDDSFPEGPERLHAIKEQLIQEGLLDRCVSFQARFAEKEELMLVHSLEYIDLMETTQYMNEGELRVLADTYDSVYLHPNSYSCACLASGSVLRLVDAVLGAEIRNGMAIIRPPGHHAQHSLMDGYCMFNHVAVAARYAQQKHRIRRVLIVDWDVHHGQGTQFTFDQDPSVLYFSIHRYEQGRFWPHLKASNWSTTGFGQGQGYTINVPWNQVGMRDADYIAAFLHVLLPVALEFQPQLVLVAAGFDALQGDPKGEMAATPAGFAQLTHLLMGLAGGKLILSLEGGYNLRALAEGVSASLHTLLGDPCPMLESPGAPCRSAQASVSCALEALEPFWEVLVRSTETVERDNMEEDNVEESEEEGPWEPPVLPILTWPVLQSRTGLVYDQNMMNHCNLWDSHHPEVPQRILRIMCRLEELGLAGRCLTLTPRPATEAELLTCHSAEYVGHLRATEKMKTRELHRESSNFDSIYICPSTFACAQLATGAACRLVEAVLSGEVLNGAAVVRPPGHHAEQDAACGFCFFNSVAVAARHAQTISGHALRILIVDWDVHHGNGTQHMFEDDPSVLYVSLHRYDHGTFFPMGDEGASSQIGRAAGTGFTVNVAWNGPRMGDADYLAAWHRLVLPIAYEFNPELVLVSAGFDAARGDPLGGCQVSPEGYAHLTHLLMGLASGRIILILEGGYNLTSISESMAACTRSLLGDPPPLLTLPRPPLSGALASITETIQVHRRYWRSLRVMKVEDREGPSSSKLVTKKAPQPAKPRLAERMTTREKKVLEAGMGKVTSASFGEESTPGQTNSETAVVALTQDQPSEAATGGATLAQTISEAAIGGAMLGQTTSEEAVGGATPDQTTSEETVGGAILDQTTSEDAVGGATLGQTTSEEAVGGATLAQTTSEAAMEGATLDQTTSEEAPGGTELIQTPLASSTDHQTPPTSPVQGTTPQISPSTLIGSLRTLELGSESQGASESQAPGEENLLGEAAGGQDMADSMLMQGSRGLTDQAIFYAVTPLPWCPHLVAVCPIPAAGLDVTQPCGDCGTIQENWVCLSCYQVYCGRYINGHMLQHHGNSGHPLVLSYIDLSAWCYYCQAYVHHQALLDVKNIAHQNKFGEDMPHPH

Chain of Histone deacetylase 2 (Q92769 whole entry, the tested form may be a part): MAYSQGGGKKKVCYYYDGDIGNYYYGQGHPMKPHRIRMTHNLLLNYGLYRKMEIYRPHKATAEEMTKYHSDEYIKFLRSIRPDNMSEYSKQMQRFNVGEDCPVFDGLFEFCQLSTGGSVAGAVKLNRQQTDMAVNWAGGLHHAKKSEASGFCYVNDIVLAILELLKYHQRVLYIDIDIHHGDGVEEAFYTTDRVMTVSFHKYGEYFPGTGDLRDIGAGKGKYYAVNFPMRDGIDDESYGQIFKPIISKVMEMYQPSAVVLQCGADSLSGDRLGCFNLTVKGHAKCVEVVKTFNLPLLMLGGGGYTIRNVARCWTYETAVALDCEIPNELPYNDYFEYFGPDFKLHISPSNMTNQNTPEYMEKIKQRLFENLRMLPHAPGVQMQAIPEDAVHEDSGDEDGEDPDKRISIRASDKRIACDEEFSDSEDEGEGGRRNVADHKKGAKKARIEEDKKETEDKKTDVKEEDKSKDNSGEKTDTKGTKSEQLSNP

Structure (SMILES): O=C(CCCCCCC(=O)Nc1ccccc1)NO
- Activity (Mus musculus [1]): Active
- Activity (Mus musculus [2]): Active
- Activity (HCT-116 [3]): inactive

Structure (SMILES): Cc1cc(-c2nc3sc4c(c3c(=O)[nH]2)CCN(C)C4)cc(C)c1O
- inhibition [4]: Active
- inhibition [5]: Active
- inhibition [6]: inactive
- inhibition [7]: inactive
- IC50 [8]: 0.85 µM
- inhibition [9]: inactive
- IC50 (HCT-116 [10]): 1.33 µM
- inhibition [11]: inactive
- Activity (Mus musculus [12]): Active

Structure (SMILES): COc1cc(OC)c2c(=O)[nH]c(-c3cc(C)c(OCCO)c(C)c3)nc2c1 [APABETALONE]
- IC50 (HCT-116 [10]): 12.8 µM
- IC50 (DLD-1): > 10 µM
- IC50 (SW-620): > 10 µM
- inhibition (HCT-116 [13]): Active
- Activity (HCT-116 [3]): inactive

Structure (SMILES): Cc1cc(-c2nc3sc4c(c3c(=O)[nH]2)CCN(C)C4)cc(C)c1OCc1ccc(/C=C/C(=O)NO)cc1
- IC50 [8]: 1.19 µM
- IC50 (Histone deacetylase 7): > 10 µM
- IC50 (Histone deacetylase 2): 0.097 µM
- IC50 (HCT-116 [10]): 0.92 µM
- IC50 (DLD-1): 3.67 µM
- IC50 (SW-620): 2.34 µM
- IC50 [14]: 0.202 µM
